The record followed here is ChEMBL document CHEMBL2157866, “Virtual screening and computational optimization for the discovery of covalent prolyl oligopeptidase inhibitors with activity in human cells” (J Med Chem, 2012).

A short description of data set [1]: Intrinsic clearance in human liver microsomes at 1 uM after 30 mins by LC-MSD method. The data set is classed as ADME, Microsome. As to conditions: read-out: CLH. A digest of the protocol: (§1)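 Test compound at 1 μM in 0.1 M KH2PO4 pH 7.4 with liver microsomes (0.5618 mg/mL) at 37 °C. Reaction started with NADPH. Aliquots taken at 0, 10, 20 and 30 min and quenched into equal-volume acetonitrile. Samples centrifuged at 9000g, 4 °C, and supernatants analysed by LC-MSD.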
(In general: Liver microsomes are vesicles of endoplasmic reticulum, rich in cytochrome P450 enzymes.)

Data set [2] is described as follows: Half life in human liver microsomes at 1 uM after 30 mins by LC-MSD method. The data set is classed as ADME, Microsome. A digest of the protocol:
as §1

A short description of data set [3]: Intrinsic clearance in rat liver microsomes at 1 uM after 30 mins by LC-MSD method. The data set is classed as ADME, Microsome. The following applies: read-out: CLH. The gist of the method: as §1
In a further data set the target is T1, Prolyl endopeptidase FAP (Homo sapiens, UniProt Q12884).
T1 sequence (Q12884 whole entry): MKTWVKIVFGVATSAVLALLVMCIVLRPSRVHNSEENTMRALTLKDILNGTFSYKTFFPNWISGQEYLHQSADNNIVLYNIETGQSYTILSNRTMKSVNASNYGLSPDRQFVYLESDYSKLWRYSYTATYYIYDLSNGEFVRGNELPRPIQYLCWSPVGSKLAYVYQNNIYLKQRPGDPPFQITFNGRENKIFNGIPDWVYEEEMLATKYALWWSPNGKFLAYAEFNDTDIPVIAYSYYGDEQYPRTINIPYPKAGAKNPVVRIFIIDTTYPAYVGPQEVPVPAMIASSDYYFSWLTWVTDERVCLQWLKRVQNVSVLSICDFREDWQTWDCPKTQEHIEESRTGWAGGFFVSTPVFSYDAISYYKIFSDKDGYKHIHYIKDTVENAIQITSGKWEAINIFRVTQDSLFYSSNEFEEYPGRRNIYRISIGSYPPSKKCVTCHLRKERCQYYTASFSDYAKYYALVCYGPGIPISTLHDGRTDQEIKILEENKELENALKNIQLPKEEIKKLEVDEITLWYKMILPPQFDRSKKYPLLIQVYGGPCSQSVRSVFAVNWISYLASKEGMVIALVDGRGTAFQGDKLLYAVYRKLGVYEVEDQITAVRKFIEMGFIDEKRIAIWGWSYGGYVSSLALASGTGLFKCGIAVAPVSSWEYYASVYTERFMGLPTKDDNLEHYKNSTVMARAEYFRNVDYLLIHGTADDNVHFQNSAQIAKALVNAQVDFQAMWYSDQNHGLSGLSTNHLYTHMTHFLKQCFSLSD
Put plainly: Inhibition at human recombinant FAPalpha. The gist of the method:
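Recombinant human FAPα diluted in PBS with 1 mg/mL BSA. Setup as for cell extracts: inhibitor preincubated 5–10 min at room temperature, then Z-Gly-Pro-AMC at 10 μM final. AMC fluorescence (ex/em 360/460 nm) recorded for 30 min at 37 °C.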

A short description of data set [4]: Half life in rat liver microsomes at 1 uM after 30 mins by LC-MSD method. The format is ADME, Microsome. A digest of the protocol: as §1

pIC50: −log10 of the molar value.

In the case of `N#C[C@@H]1CS[C@H]2C[C@@H](NC(=O)OCc3ccccc3)C(=O)N12`, the microsomal CLint at 1 µM in data set [1] was determined as 10 µL/min/mg. In addition, the half-life (commonly the time needed for the level to fall by half in the phase considered) at 1 µM in data set [2] turned out to be 134 min.
Turning to `N#C[C@@H]1CCCN1C(=O)c1ccccc1C(=O)NCc1ccccc1`, the microsomal CLint at 1 µM in data set [3] was found to be 37 µL/min/mg; in data set [1] it was 44 µL/min/mg. Besides, the pIC50 (usually the IC50 on a negative log10 scale, so that one unit is a factor of ten) at Prolyl endopeptidase FAP is under 4.00. For the same compound, the half-life at 1 µM in data set [2] was 31 min; in data set [4], 38 min.
Consider `O=C(NCc1ccccc1)c1ccccc1C(=O)N1CCCC1`, for which the figures for the microsomal CLint at 1 µM in data set [3] and in data set [1] were 83 µL/min/mg and 25 µL/min/mg, respectively. Further, the figures for the half-life at 1 µM in data set [2] and in data set [4] were 55 min and 17 min, respectively.
As for `O=C(NCc1ccccc1)c1ccccc1C(=O)N1CCCCC1`, the values for the microsomal CLint at 1 µM in data set [3] and in data set [1] were 311 µL/min/mg and 89 µL/min/mg, respectively. For the same compound, the figures for the half-life at 1 µM in data set [2] and in data set [4] were 16 min and 4 min, respectively.
In the case of `N#C[C@@H]1CCCN1C(=O)c1cccc2c1C(=O)N(Cc1ccccc1)C2`, the microsomal CLint at 1 µM in data set [3] amounted to 39 µL/min/mg; in data set [1] it was 13 µL/min/mg. Also, the pIC50 at Prolyl endopeptidase FAP was under 4.00. Besides, the figures for the half-life at 1 µM in data set [2] and in data set [4] were 111 min and 35 min, respectively.
Consider `O=C(c1cccc2c1C(=O)N(Cc1ccccc1)C2)N1CCCC1`, for which the microsomal CLint at 1 µM in data set [3] was found to be 62 µL/min/mg; in data set [1] it was 14 µL/min/mg. Besides, the pIC50 on Prolyl endopeptidase FAP was under 4.00. Moreover, the half-life at 1 µM in data set [2] is 98 min; in data set [4], 23 min.
